In general, pIC50 refers to −log10 of the IC50, conventionally taken in molar units. The low end stands for a high IC50, the high end for a low IC50.

Five compounds from PMC9037807 (RSC Advances, 2021) can be followed below.

The target in data set [1] is T1, ovine COX-1 (Ovis aries, UniProt P05979).
T1 sequence (P05979 25-600): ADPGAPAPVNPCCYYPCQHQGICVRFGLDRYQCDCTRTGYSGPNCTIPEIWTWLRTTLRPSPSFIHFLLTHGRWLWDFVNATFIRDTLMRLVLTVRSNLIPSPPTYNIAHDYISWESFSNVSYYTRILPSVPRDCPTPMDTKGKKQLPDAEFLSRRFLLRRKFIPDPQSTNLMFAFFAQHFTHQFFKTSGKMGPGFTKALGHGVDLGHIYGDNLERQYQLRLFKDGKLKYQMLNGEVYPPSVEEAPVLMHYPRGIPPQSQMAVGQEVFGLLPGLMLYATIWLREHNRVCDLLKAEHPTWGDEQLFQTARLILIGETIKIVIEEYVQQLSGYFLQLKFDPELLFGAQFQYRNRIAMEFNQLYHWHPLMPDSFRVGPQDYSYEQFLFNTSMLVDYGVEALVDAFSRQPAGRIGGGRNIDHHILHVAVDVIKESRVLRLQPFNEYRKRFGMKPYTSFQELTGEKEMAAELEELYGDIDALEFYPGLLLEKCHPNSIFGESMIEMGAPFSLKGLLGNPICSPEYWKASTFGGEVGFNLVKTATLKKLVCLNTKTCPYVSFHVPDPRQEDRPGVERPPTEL
Briefly: In vitro cyclooxygenase. It is filed as biochemical.

Data set [2] concerns carrageenan-induced rat paw edema. Put plainly: Carrageenan-induced rat paw edema model. It is filed as in vivo. The settings on record: 10 mg kg−1 po, n = 4; for Edema inhibition %, 1 h / Edema thickness ± SEM, 1 h: 1 h after carrageenan injection; for Edema inhibition %, 3 h / Edema thickness ± SEM, 3 h: 3 h after carrageenan injection; for Edema inhibition %, 6 h / Edema thickness ± SEM, 6 h: 6 h after carrageenan injection. An outline of the steps:
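Rats were dosed orally with test compound (10 mg kg−1) in 5% aqueous DMSO (v/v). […] Thirty minutes after dosing, 0.02 ml of 1% carrageenan was injected sub-plantar. Paw thickness was measured 1, 3 and 6 h after injection, and edema inhibition % was calculated from paw thickness.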

The target in data set [3] is T2, ovine COX-2 (Ovis aries, UniProt P79208).
T2 sequence (P79208 17-603): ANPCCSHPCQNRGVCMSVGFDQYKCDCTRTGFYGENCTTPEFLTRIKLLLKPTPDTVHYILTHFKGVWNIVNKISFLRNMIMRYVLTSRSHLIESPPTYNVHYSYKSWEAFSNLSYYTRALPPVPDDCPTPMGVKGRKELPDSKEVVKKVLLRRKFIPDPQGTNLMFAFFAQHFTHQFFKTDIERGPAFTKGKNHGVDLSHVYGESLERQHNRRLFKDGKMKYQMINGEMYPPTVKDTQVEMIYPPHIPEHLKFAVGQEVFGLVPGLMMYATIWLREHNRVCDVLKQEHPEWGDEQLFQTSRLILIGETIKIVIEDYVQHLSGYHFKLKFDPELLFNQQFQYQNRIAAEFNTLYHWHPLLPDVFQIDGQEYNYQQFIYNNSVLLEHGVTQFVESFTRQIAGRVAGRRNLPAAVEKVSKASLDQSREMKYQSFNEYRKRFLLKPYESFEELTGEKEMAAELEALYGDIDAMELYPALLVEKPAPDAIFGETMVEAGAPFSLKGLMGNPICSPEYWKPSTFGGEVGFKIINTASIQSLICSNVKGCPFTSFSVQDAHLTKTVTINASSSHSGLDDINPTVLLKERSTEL
Put plainly: In vitro cyclooxygenase. It is filed as biochemical. The settings on record: for Selectivity index (SI): COX-1 IC50/COX-2 IC50.

For data set [4], the system named is rat stomach. Briefly: Ulcerogenic liability. It is filed as in vivo. The following applies: rats sacrificed 4 h after drug administration.
Data set [5] concerns rat's stomach. Briefly: Histo-pathological study of glandular and non-glandular stomach. It is filed as in vivo. The settings on record: text description.

pIC50: −log10 of the molar value. “And” between values parts separate entries of the source, which are not always exact repeats. Equal entries are not always repeated.

For `CS(=O)(=O)c1ccc(-c2nc3ccccc3n2CC(=O)N/N=C/c2ccc(Cl)cc2)cc1` [11b, (E)-N′-(4-Chlorobenzylidene)-2-(2-(4-(methylsulfonyl)phenyl)-1H-benzo[d]imidazol-1-yl) acetohydrazide], in data set [1], the negative logarithm of the IC50 (pIC50) was 4.87. Moreover, in data set [2], the “Edema inhibition %, 1 h” value was determined as 86%; the “Edema thickness ± SEM, 1 h” value was found to be 0.357 ± 0.012 mm; the “Edema inhibition %, 3 h” value stood at 93%; the “Edema thickness ± SEM, 3 h” value amounted to 0.155 ± 0.002 mm. In data set [2], the “Edema inhibition %, 6 h” value turned out to be 95% and the “Edema thickness ± SEM, 6 h” value stood at 0.094 ± 0.006 mm. Further, in data set [3], the pIC50 was 7.00 and the “Selectivity index (SI)” value is given as 134. Besides, the “Ulcer index, mean” value in data set [4] came to 0.83 mm. Moreover, in data set [5], the “Severity of histopathological lesions of the stomach (in words)” value is “mild pathological lesions”.
`COc1ccc(/C=N/NC(=O)Cn2c(-c3ccc(S(C)(=O)=O)cc3)nc3cc(C)ccc32)cc1` [11k, (E)-N′-(4-Methoxybenzylidene)-2-(5-methyl-2-(4-(methylsulfonyl)phenyl)-1H-benzo[d]imidazol-1-yl) acetohydrazide] showed a negative logarithm of the IC50 (pIC50) in data set [1] of 4.91. For the same compound, in data set [2], the “Edema inhibition %, 1 h” value stood at 82%; the “Edema thickness ± SEM, 1 h” value is 0.464 ± 0.014 mm; the “Edema inhibition %, 3 h” value was 92%; the “Edema thickness ± SEM, 3 h” value was found to be 0.189 ± 0.017 mm. In data set [2], the “Edema inhibition %, 6 h” value is given as 94% and the “Edema thickness ± SEM, 6 h” value is on record as 0.111 ± 0.009 mm. Further, in data set [3], the negative logarithm of the IC50 (pIC50) was 7.00 and the “Selectivity index (SI)” value was determined as 123. The “Ulcer index, mean” value in data set [4] is reported as 4.5 mm. In addition, the “Severity of histopathological lesions of the stomach (in words)” value in data set [5] was “mild to moderate lesions”.
`C/C(=N\NC(=O)Cn1c(-c2ccc(S(C)(=O)=O)cc2)nc2cc(Cl)ccc21)c1ccc(Cl)cc1` [12d, (E)-2-(5-Chloro-2-(4-(methylsulfonyl)phenyl)-1H-benzo[d]imidazol-1-yl)-N′-(1-(4-chlorophenyl)ethylidene) acetohydrazide] showed a negative logarithm of the IC50 (pIC50) in data set [1] of 4.88. In data set [2], the “Edema inhibition %, 1 h” value came to 89%; the “Edema thickness ± SEM, 1 h” value stood at 0.286 ± 0.009 mm; the “Edema inhibition %, 3 h” value turned out to be 93%; the “Edema thickness ± SEM, 3 h” value is 0.154 ± 0.008 mm. In data set [2], the “Edema inhibition %, 6 h” value is 94.7% and 95%; the “Edema thickness ± SEM, 6 h” value stood at 0.098 ± 0.005 mm. Further, in data set [3], the pIC50 was 7.00 and the “Selectivity index (SI)” value was determined as 132. Moreover, the “Ulcer index, mean” value in data set [4] came out at 1 mm. Moreover, the “Severity of histopathological lesions of the stomach (in words)” value in data set [5] is recorded as “mild pathological lesions”.
As to `Cc1ccc(-c2cc(C(F)(F)F)nn2-c2ccc(S(N)(=O)=O)cc2)cc1` [Celecoxib, celecoxib, reference compound], in data set [2], the “Edema inhibition %, 1 h” value was determined as 74%; the “Edema thickness ± SEM, 1 h” value came to 0.690 ± 0.017 mm; the “Edema inhibition %, 3 h” value was found to be 94%; the “Edema thickness ± SEM, 3 h” value turned out to be 0.142 ± 0.009 mm. In data set [2], the “Edema inhibition %, 6 h” value is 96% and the “Edema thickness ± SEM, 6 h” value stood at 0.070 ± 0.005 mm. Also, the “Ulcer index, mean” value in data set [4] is given as 3.5 mm. Besides, the “Severity of histopathological lesions of the stomach (in words)” value in data set [5] is on record as “mild lesions”.
Consider `COc1ccc2c(c1)c(CC(=O)O)c(C)n2C(=O)c1ccc(Cl)cc1` [Indomethacin, indomethacin, reference compound], for which, in data set [2], the “Edema inhibition %, 3 h” value was determined as 96%; the “Edema thickness ± SEM, 3 h” value was determined as 0.083 ± 0.005 mm; the “Edema inhibition %, 6 h” value is given as 97%; the “Edema thickness ± SEM, 6 h” value is listed as 0.051 ± 0.004 mm. In data set [4], the “Ulcer index, mean” value is recorded as 13 mm. The “Severity of histopathological lesions of the stomach (in words)” value in data set [5] is “severe lesions”.
